Drawing on ChEMBL document CHEMBL1138273, “Design, synthesis, and characterization of new iron chelators with anti-proliferative activity: structure-activity relationships of novel thiohydrazone analogues” (J Med Chem, 2007), this text covers IC50, Activity and response, % of control for 15 compounds.

Some results are limits rather than exact numbers.

Test [1] relates to SK-N-MC. The experiment in a line: Antiproliferative activity against human SK-N-MC cells by MTT assay. The class given is functional, cell-based. The procedure, abridged:
(§1)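 MTT colour formation, shown to be directly proportional to viable cell number counted by Trypan blue, was used to read growth of SK-N-MC neuroepithelioma or mortal MRC-5 fibroblast cells. IC50 values are given as mean ± SD of 3 experiments.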

The subject of test [2] is MRC5. The experiment in a line: Antiproliferative activity against human MRC5 cells by MTT assay. It is filed as cell-based. The procedure, abridged: as §1
Test [3] deals with SK-N-MC. In words: Effect on iron efflux in human SK-N-MC cells assessed as cellular iron release. The class given is functional. Details: concentration or dose not given beside the values. The method in brief:
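SK-N-MC cells were prelabeled with 59Fe-transferrin (0.75 µM) for 3 h at 37 °C, washed four times with ice-cold PBS, then incubated with chelator (50 µM). Overlying medium was separated from cells, and released versus retained 59Fe was gamma-counted in supernatant and cell pellet. Mean ± SD of 3 experiments, 3 determinations each.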

Test [4] concerns SK-N-MC. In words: Inhibition of cellular iron uptake from 59Fe]transferrin in human SK-N-MC cells at 50 uM relative to control. The following applies: values are per cent of control. The class given is functional. The method in brief:
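Cells were co-incubated for 3 h at 37 °C with 59Fe-transferrin (0.75 µM) plus chelator (50 µM), then washed four times in ice-cold PBS. Pronase (1 mg/mL, 30 min, 4 °C) stripped membrane-bound 59Fe, and the Pronase-insensitive fraction was counted as internalized. Values are % of control, mean ± SD of 3 experiments with 3 determinations each.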

The term IC50 denotes the concentration that gives 50% inhibition. For the compound `Oc1ccccc1/C=N/NC(=S)c1ccccc1` [SALICYLALDEHYDE THIOBENZOYL HYDRAZONE], the IC50 in test [1] stood at 24500 nM; in test [2] it was 57000 nM. Further, the Activity in test [3] worked out at 37%. Besides, the response, % of control at 50 µM in test [4] was found to be 20%.
For the compound `Cc1ncc(CO)c(/C=N/NC(=S)c2ccccc2)c1O` [PYRIDOXAL THIOBENZOYL HYDRAZONE], the half-inhibitory concentration (IC50) in test [1] was 58200 nM; in test [2], above 80000 nM.
Turning to `O=C(N/N=C/c1c(O)ccc2ccccc12)c1ccncc1`, half-maximal inhibition in test [1] (IC50) was put at 590 nM. Moreover, in test [3], the Activity stood at 44%.
For `Cc1ncc(CO)c(/C=N/NC(=O)c2ccccc2)c1O` [PYRIDOXAL BENZOYL HYDRAZONE], in test [1], the IC50 was found to be 31800 nM.
Turning to `S=C(N/N=C(/c1ccccc1)c1ccccn1)c1ccccc1`, the IC50 in test [1] is 11 nM; in test [2] it was 530 nM.
In turn, `O=C(NN=C(c1ccccn1)c1ccccn1)c1ccccc1` came in with an IC50 in test [1] of 1240 nM.
On to `Cc1ncc(CO)c(/C=N/NC(=O)c2ccncc2)c1O` [PYRIDOXAL ISONICOTINOYL HYDRAZONE], for which the Activity in test [3] was 44%.
Regarding `CC(=O)N(O)CCCCCNC(=O)CCC(=O)N(O)CCCCCNC(=O)CCC(=O)N(O)CCCCCN` [DEFEROXAMINE], half-maximal inhibition in test [1] (IC50) was put at 14200 nM. Also, the Activity in test [3] was 17%.
In test [1], `O=C(N/N=C/c1c(O)ccc2ccccc12)c1ccccc1` gave an IC50 of 990 nM.
For the compound `S=C(NN=C(c1ccccn1)c1ccccn1)c1ccccc1`, the IC50 came out at 12 nM in test [1] and 750 nM in test [2]. The Activity in test [3] is 37%. In addition, the response, % of control at 50 µM in test [4] stood at 20%.
In test [1], `NC(=S)N/N=C/c1ncccc1N` [TRIAPINE] had an IC50 of 540 nM.
With `Oc1ccc2ccccc2c1/C=N/NC(=S)c1ccccc1`, the half-inhibitory concentration (IC50) is 2530 nM in test [1] and 3890 nM in test [2]. Besides, the Activity in test [3] was determined as 37%. Also, the response, % of control at 50 µM in test [4] was found to be 20%.
For `O=C(N/N=C/c1ccccc1O)c1ccccc1` [SALICYLALDEHYDE BENZOYL HYDRAZONE], the 50% inhibitory concentration (IC50) in test [1] was 3230 nM.
The same measure, in the same setting: for `O=C(N/N=C(/c1ccccc1)c1ccccn1)c1ccccc1` the value was 1470 nM.
`CN(C)C(=S)NN=C(c1ccccn1)c1ccccn1` had an IC50 in test [1] of 2 nM. The Activity in test [3] came out at 44%.
